Consider seven molecules from ChEMBL document CHEMBL2346529, “The human Aurora kinase inhibitor danusertib is a lead compound for anti-trypanosomal drug discovery via target repurposing” (Eur J Med Chem, 2013).

Active and inactive are the calls of the source. The rule behind the calls is not given here.

Data set [1] relates to MOLT-4. Briefly: Cytotoxicity against human MOLT4 cells assessed as inhibition of cell growth after 4 days by Cell Titer Blue end-point assay. The format is cell-based. The settings on record: MOLT-4, 96 h. The method in brief: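 MOLT-4 cells in RPMI 1640 with 20% FBS were seeded at 5×10^4 cells/mL and grown 24 h before inhibitor was added. There were 8 concentrations in triplicate, spanning 50 nM to 30 μM final. Treatment lasted 4 days, then CTB was added for 3 h at 37°C. Fluorescence was read at 560Ex/590Em, with cell-free background subtracted and DMSO-only wells taken as 100%. EC50 was fitted from inhibition curves.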
A general note: The colour change of resazurin is a common sign of viable cells or microbes.

Data set [2] has as its system Trypanosoma brucei. Briefly: Inhibition of NH3-AU1 epitope-tagged recombinant Trypanosoma brucei AUK1 expressed in procyclic form trypanosome AnTat1.1 assessed as decrease in myelin basic protein phosphorylation at 500 nM preincubated for 5 mins by pull down assay in presence of [gamma-32P]ATP. The gist of the method:
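AU1-tagged TbAUK1 came from procyclic AnTat1.1 cells pretreated with 16 μM MG132 for 3 h. Lysate was pre-cleared and immunoprecipitated overnight at 4°C on AU1 beads. Bead kinase was mixed with 160 μg myelin basic protein in Hepes/KCl/NaF/MgCl2/DTT buffer, pH 7.4, with drug preincubated 5 min. Reactions were started with 8 μM ATP plus [γ-32P]ATP and run 30 min at 30°C. Products were read by SDS-PAGE autoradiography.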

A short description of data set [3]: Selectivity ratio of EC50 for human MOLT4 cells to EC50 for bloodstream form of Trypanosoma brucei brucei Lister 427 90-13. The format is ADME, cell-based, MOLT-4. The settings on record: read-out: Ratio EC50. The gist of the method:
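The ratio is MOLT-4 EC50 over T. b. brucei 90-13 EC50. BF 90-13 cells in HMI-9 with G418 and hygromycin B were seeded at 1×10^5 cells/mL and exposed 48 h to 8 concentrations (50 nM–8 μM final, 0.2% DMSO) in triplicate. MOLT-4 cells were treated 4 days. Both were read by CTB fluorescence, with EC50 fitted from inhibition curves.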

For data set [4], the system named is Trypanosoma brucei brucei. As to the kind of experiment: Antitrypanosomal activity against bloodstream form of Trypanosoma brucei brucei Lister 427 90-13 assessed as inhibition of growth in log phase after 48 hrs by Cell Titer Blue end-point assay. The format is functional, organism-based. The settings on record: Lister 427 90-13, 48 h. The method in brief: (§1)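 Dose-response: at least 8 final concentrations (50 nM–8 μM, 0.2% DMSO), each in triplicate, on log-phase bloodstream-form cells at 1×10^5 cells/mL. Incubation was 48 h at 37°C, 5% CO2, followed by a 3 h CellTiter-Blue fluorescence read with background subtracted. EC50 was derived from inhibition curves. YTat1.1 was culture-adapted from rat blood in HMI-9 with FBS and Serum Plus; its data come from 2–3 independent experiments. 90-13 was grown in HMI-9 with G418 and hygromycin B.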

A short description of data set [5]: Selectivity ratio of EC50 for human MOLT4 cells to EC50 for bloodstream form of Trypanosoma brucei rhodesiense YTat1.1. In kind it is ADME, cell-based, MOLT-4. The settings on record: read-out: Ratio EC50. The method in brief:
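Ratio of MOLT-4 EC50 to YTat1.1 EC50. MOLT-4 cells were grown in RPMI 1640 with 20% FBS, seeded at 5×10^4 cells/mL and grown 24 h before compound was added. Treatment used 8 triplicate concentrations between 50 nM and 30 μM for 4 days, followed by a 3 h CellTiter-Blue read at 37°C. The parasite EC50 came from a 48 h CellTiter-Blue dose-response (50 nM–8 μM).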

Data set [6] deals with Trypanosoma brucei rhodesiense. Briefly: Antitrypanosomal activity against bloodstream form of Trypanosoma brucei rhodesiense YTat1.1 assessed as inhibition of growth in log phase after 48 hrs by Cell Titer Blue end-point assay. In kind it is functional, organism-based. The settings on record: YTat1.1, 48 h. The gist of the method:
as §1

Regarding `CN1CCN(c2ccc(C(=O)Nc3n[nH]c4c3CN(C(=O)Nc3ccccc3)C4)cc2)CC1`, the EC50 was determined as 3550 nM in data set [1] and 6100 nM in data set [4]. The inhibition entry in data set [2] is “Active”. Besides, the selectivity ratio in data set [3] amounted to 0.58.
As for `CO[C@@H](C(=O)N1Cc2n[nH]c(NC(=O)c3ccc(N4CCN(C)CC4)cc3)c2C1)c1ccccc1` [DANUSERTIB], the selectivity ratio in data set [3] amounted to 0.25; in data set [5] it was 1.
With `CN1CCN(c2ccc(C(=O)Nc3n[nH]c4c3CN(C(=O)c3ccccc3)C4)cc2)CC1`, the EC50 in data set [1] worked out at 540 nM; in data set [4], 11100 nM. The inhibition entry in data set [2] is “inactive”. Besides, the selectivity ratio in data set [3] came to 0.05.
Turning to `Cc1ccc(S(=O)(=O)N2Cc3[nH]nc(NC(=O)c4ccc(N5CCN(C)CC5)cc4)c3C2)cc1`, the EC50 stood at 940 nM in data set [1] and 5700 nM in data set [4]. The inhibition result in data set [2] is “Active”. Besides, in data set [3], the selectivity ratio is 0.16.
In the case of `CO[C@@H](C(=O)N1Cc2[nH]nc(NC(=O)c3ccc(N4CCN(C)CC4)cc3)c2C1)c1ccccc1` [DANUSERTIB], the values for the EC50 in data set [6] and in data set [4] were 150 nM and 600 nM, respectively. Further, the inhibition entry in data set [2] was “Active”.
As to `CCc1cccc(CC)c1NC(=O)N1Cc2n[nH]c(NC(=O)c3ccc(N4CCN(C)CC4)cc3)c2C1` [PHA-680632], the selectivity ratio in data set [3] turned out to be 0.06; in data set [5], 0.18.
As to `CCc1cccc(CC)c1NC(=O)N1Cc2[nH]nc(NC(=O)c3ccc(N4CCN(C)CC4)cc3)c2C1` [PHA-680632], the EC50 in data set [6] came out at 1250 nM; in data set [1], 220 nM; in data set [4], 4000 nM. In data set [2], the inhibition result is “Active”.

By EC50 is commonly meant the concentration giving half of the maximal effect.
